Experimental data as given in ChEMBL document CHEMBL2424622, “Development of amino-pyrimidine inhibitors of c-Jun N-terminal kinase (JNK): kinase profiling guided optimization of a 1,2,3-benzotriazole lead” (Bioorg Med Chem Lett, 2013).

What was measured:
[1] = molecular target: MAP kinase-activated protein kinase 2 (Homo sapiens) (UniProt P49137); test: Competitive binding affinity to MAPKAPK2 (unknown origin) at 10 uM in presence of ATP relative to control
[2] = molecular target: Mitogen-activated protein kinase kinase kinase kinase 4 (Homo sapiens) (UniProt O95819); test: Competitive binding affinity to MAP4K4 (unknown origin) at 10 uM in presence of ATP relative to control
Mitogen-activated protein kinase kinase kinase kinase 4 (Homo sapiens), sequence (O95819 2-1239 limits assumed): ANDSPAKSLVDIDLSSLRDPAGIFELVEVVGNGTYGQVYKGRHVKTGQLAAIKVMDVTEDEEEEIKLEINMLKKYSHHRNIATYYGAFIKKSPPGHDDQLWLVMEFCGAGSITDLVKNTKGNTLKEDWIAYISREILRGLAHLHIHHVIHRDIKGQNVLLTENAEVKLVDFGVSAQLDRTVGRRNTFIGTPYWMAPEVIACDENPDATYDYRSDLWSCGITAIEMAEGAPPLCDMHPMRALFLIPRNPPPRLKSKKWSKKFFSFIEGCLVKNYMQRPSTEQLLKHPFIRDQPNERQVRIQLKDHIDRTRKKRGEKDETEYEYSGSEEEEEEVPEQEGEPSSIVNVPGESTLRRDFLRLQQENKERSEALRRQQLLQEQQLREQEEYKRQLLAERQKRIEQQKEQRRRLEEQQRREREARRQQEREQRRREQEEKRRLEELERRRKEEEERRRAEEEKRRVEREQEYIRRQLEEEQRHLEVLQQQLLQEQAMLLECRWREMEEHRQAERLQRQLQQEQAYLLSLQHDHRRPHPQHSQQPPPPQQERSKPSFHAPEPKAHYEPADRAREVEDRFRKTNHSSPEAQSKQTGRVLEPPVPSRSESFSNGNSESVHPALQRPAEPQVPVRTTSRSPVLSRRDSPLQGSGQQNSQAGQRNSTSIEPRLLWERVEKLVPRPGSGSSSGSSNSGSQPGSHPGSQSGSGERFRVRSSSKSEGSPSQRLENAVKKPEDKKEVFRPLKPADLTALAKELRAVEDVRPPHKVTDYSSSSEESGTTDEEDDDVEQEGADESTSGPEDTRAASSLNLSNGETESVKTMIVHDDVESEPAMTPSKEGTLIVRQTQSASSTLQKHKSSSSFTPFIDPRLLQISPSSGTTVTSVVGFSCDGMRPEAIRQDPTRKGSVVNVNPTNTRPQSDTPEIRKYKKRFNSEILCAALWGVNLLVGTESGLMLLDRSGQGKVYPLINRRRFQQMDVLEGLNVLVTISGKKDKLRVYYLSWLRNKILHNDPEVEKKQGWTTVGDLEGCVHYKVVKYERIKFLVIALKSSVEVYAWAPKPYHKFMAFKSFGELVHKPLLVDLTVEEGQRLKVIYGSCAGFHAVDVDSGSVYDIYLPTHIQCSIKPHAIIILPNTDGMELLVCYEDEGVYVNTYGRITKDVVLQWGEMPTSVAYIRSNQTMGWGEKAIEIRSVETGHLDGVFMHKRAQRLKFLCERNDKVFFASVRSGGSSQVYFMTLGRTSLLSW

[3] = molecular target: T1, Serine/threonine-protein kinase 17A (Homo sapiens) (UniProt Q9UEE5); test: Competitive binding affinity to DRAK1 (unknown origin) at 10 uM in presence of ATP relative to control
T1 sequence (whole entry): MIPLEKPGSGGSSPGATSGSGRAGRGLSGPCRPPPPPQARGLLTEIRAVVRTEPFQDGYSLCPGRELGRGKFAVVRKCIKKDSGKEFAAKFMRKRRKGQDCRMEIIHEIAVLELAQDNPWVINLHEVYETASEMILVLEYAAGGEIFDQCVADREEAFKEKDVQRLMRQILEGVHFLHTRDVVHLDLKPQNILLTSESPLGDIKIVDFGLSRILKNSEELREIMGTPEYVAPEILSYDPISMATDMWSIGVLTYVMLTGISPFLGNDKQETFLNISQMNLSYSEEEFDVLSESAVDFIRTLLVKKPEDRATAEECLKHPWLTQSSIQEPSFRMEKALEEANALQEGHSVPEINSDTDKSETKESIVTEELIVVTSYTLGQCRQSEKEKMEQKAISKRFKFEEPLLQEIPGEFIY

[4] = molecular target: T2, Cyclin-dependent kinase 11A (Homo sapiens) (UniProt Q9UQ88); test: Competitive binding affinity to CDC2L2 (unknown origin) at 10 uM in presence of ATP relative to control
T2 sequence (whole entry): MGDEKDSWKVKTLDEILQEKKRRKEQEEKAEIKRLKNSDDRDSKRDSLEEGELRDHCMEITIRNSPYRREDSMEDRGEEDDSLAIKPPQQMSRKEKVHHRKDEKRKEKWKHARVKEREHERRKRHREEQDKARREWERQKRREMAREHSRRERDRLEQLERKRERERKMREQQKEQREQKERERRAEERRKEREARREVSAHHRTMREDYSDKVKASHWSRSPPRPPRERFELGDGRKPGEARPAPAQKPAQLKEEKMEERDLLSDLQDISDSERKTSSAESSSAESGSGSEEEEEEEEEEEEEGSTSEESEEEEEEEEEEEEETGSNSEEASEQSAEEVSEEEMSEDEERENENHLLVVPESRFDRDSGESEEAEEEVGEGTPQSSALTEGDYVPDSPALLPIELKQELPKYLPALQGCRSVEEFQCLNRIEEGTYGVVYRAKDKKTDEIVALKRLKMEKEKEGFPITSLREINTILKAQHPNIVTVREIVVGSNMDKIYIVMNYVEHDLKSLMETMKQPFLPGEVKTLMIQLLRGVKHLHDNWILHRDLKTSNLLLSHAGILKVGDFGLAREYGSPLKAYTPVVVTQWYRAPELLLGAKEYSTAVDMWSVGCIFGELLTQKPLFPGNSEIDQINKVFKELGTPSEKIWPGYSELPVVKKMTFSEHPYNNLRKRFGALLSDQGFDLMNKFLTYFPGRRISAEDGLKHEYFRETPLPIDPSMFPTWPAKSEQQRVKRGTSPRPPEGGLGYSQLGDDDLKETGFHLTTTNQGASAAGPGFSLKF
Method in brief: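 In vitro ATP-site competition binding format, run as one member of a diverse 128-kinase profiling panel. Each compound was tested at a single concentration across the whole panel.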

[5] = molecular target: T3, Bone morphogenetic protein receptor type-2 (Homo sapiens) (UniProt Q13873); test: Competitive binding affinity to BMPR2 (unknown origin) at 10 uM in presence of ATP relative to control
T3 sequence (whole entry): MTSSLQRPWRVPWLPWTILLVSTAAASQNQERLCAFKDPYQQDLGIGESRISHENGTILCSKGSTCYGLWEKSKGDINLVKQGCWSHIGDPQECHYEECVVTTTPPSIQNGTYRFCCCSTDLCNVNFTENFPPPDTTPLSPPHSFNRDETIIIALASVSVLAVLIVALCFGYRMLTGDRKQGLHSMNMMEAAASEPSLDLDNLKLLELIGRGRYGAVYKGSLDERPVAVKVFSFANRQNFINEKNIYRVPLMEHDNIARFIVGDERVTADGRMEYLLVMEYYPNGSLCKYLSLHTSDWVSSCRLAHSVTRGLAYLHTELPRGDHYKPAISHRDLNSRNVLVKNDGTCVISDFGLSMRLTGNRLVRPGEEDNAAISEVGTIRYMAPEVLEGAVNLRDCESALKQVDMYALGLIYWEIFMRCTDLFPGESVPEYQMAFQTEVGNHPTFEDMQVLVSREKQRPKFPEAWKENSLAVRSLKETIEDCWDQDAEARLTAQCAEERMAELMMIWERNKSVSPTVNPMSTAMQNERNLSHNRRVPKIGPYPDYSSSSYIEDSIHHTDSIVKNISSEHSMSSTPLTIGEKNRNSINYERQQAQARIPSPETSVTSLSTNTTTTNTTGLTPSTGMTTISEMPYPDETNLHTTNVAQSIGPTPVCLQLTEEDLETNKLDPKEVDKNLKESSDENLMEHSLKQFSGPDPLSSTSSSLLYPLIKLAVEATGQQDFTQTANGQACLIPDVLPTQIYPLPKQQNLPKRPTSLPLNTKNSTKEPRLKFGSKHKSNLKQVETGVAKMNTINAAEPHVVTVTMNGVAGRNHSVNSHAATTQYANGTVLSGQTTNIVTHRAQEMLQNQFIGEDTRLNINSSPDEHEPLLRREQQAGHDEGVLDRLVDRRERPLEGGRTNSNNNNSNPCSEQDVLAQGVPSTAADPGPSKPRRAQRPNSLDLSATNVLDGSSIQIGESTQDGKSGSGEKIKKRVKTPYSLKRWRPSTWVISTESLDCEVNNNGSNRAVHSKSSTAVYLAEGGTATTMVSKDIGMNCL

[6] = molecular target: Cyclin-dependent kinase 18 (Homo sapiens) (UniProt Q07002); test: Competitive binding affinity to PCTK3 (unknown origin) at 10 uM in presence of ATP relative to control
Cyclin-dependent kinase 18 (Homo sapiens), sequence (Q07002 whole entry): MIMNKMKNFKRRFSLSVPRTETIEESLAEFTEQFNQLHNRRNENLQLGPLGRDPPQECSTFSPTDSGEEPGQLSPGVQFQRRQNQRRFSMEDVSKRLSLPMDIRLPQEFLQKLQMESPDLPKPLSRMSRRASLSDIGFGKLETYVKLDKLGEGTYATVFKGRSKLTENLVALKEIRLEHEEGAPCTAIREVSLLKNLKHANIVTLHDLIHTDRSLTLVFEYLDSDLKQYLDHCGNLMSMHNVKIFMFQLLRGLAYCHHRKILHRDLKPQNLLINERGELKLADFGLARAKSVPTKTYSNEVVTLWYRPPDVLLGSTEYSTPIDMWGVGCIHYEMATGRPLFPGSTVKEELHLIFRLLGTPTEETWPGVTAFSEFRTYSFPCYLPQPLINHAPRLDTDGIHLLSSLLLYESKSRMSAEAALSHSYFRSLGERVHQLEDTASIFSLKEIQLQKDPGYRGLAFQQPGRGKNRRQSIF

MAP kinase-activated protein kinase 2 (Homo sapiens), sequence (P49137 whole entry, looked up): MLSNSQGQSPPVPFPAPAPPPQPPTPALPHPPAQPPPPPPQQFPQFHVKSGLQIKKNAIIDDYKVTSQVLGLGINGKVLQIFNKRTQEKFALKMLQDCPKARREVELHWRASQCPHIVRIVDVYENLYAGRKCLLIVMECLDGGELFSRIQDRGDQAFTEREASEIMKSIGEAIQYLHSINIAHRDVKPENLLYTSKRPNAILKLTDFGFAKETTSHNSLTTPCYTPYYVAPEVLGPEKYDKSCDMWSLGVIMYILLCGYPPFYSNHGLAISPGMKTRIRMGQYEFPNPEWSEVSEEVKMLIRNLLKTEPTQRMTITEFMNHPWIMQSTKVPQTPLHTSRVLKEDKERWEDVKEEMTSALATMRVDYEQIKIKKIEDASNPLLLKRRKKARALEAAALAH

Compound: O[C@H]1CC[C@H](Nc2nccc(-n3nnc4ccccc43)n2)CC1
- inhibition [1]: < 50%
- inhibition [2]: < 50%
- inhibition [3]: 100%
- inhibition [4]: 100%
- inhibition [5]: 85%
- inhibition [6]: < 50%

Compound: CS(=O)(=O)CCCOc1cccc2c1ccn2-c1ccnc(N[C@H]2CC[C@H](C(=O)N3CCC(O)CC3)CC2)n1
- inhibition [3]: > 85%
- inhibition [4]: > 85%

Compound: O[C@H]1CC[C@H](Nc2nccc(-n3ncc4ccccc43)n2)CC1
- inhibition [1]: < 50%
- inhibition [2]: 64%
- inhibition [3]: 99%
- inhibition [4]: 97%
- inhibition [5]: < 50%
- inhibition [6]: < 50%

Compound: O[C@H]1CC[C@H](Nc2nccc(-c3n[nH]c4ccccc34)n2)CC1
- inhibition [2]: 95%

Compound: O[C@H]1CC[C@H](Nc2nccc(-n3ccc4ccccc43)n2)CC1
- inhibition [1]: < 50%
- inhibition [2]: < 50%
- inhibition [3]: 98%
- inhibition [4]: 95%
- inhibition [5]: < 50%
- inhibition [6]: < 50%
